According to ChEMBL document CHEMBL3259728, “Design, synthesis and biological evaluation of some novel substituted quinazolines as antitumor agents” (2014):

Assays:
Type in all cases: functional
[1] = Cytotoxicity against human NCI-ADR-RES cells after 48 hrs by SRB assay
Method in brief: (§1)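 NCI 60-cell-line panel of human tumour lines from nine cancer types. Continuous 48 h exposure at five 10-fold dilutions from 10^-4 to 10^-8 M, with 5-FU as positive control. SRB protein stain read spectrophotometrically at time zero, untreated control and each concentration. GI50, TGI and LC50 were derived from the [(Ti−Tz)/(C−Tz)]×100 growth relations, and out-of-range values are given as > or < the tested limits.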

KM12 = test: Growth inhibition of human KM12 cells assessed as cell growth at 10^-7 M after 48 hrs by SRB assay; details: KM12, 48 h, read-out: Activity
U-251 = test: Cytotoxicity against human U251 cells after 48 hrs by SRB assay; details: U-251, 48 h
Method in brief: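 NCI 60-cell-line panel, 48 h continuous exposure to five 10-fold dilutions from 10^-4 to 10^-8 M. SRB protein staining was read spectrophotometrically, with time-zero, untreated-control and treated absorbances. GI50, TGI and LC50 were derived from the percentage-growth formulas. Values outside the tested range are expressed as more or less than the maximum or minimum concentration.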

CAKI-1 = test: Growth inhibition of human CAKI-1 cells assessed as cell growth at 10^-6 M after 48 hrs by SRB assay; details: CAKI-1, 48 h, read-out: Activity
Method in brief: (§2)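 Five-dose NCI panel protocol. Each dose (10^-4 to 10^-8 M, 10-fold steps) was given as 48 h continuous exposure, and protein was measured by SRB staining. Percentage growth at each level is [(Ti−Tz)/(C−Tz)]×100, where Tz is time-zero absorbance and C is untreated control.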

MOLT-4 = test: Cytotoxicity against human MOLT4 cells after 48 hrs by SRB assay; details: MOLT-4, 48 h; method in brief: as §1
HCT-116 = test: Growth inhibition of human HCT116 cells assessed as cell growth at 10^-6 M after 48 hrs by SRB assay; details: HCT-116, 48 h, read-out: Activity
HOP-62 = test: Cytotoxicity against human HOP62 cells after 48 hrs by SRB assay; details: HOP-62, 48 h; method in brief: as §1
SK-MEL-5 = test: Cytotoxicity against human SK-MEL-5 cells after 48 hrs by SRB assay; details: SK-MEL-5, 48 h; method in brief: as §1
NCI-H460 = test: Growth inhibition of human NCI-H460 cells assessed as cell growth at 10^-5 M after 48 hrs by SRB assay; details: NCI-H460, 48 h, read-out: Activity
[2] = Growth inhibition of human UO31 cells assessed as cell growth at 10^-8 M after 48 hrs by SRB assay; details: UO-31, 48 h, read-out: Activity
[3] = Growth inhibition of human OVCAR8 cells assessed as cell growth at 10^-4 M after 48 hrs by SRB assay; details: OVCAR-8, 48 h, read-out: Activity
DU-145 = test: Growth inhibition of human DU145 cells assessed as cell growth at 10^-7 M after 48 hrs by SRB assay; details: DU-145, 48 h, read-out: Activity
[4] = Growth inhibition of human OVCAR3 cells assessed as cell growth at 10^-7 M after 48 hrs by SRB assay; details: OVCAR-3, 48 h, read-out: Activity
RXF 393 = test: Cytotoxicity against human RXF393 cells after 48 hrs by SRB assay; details: RXF 393, 48 h; method in brief: as §1
[5] = Growth inhibition of human MOLT4 cells assessed as cell growth at 10^-6 M after 48 hrs by SRB assay; details: MOLT-4, 48 h, read-out: Activity
M14 = test: Growth inhibition of human M14 cells assessed as cell growth at 10^-6 M after 48 hrs by SRB assay; details: M14, 48 h, read-out: Activity
MDA-MB-231 = test: Growth inhibition of human MDA-MB-231 cells assessed as cell growth at 10^-5 M after 48 hrs by SRB assay; details: MDA-MB-231, 48 h, read-out: Activity
MDA-MB-435 = test: Cytotoxicity against human MDA-MB-435 cells after 48 hrs by SRB assay; details: MDA-MB-435, 48 h; method in brief: as §1
[6] = Growth inhibition of human Hs578T cells assessed as cell growth at 10^-6 M after 48 hrs by SRB assay; details: Hs-578T, read-out: Activity
SR = test: Growth inhibition of human SR cells assessed as cell growth at 10^-8 M after 48 hrs by SRB assay; details: read-out: Activity
[7] = Growth inhibition of human NCI-ADR-RES cells assessed as cell growth at 10^-7 M after 48 hrs by SRB assay; details: read-out: Activity
[8] = Growth inhibition of human SF539 cells assessed as cell growth at 10^-7 M after 48 hrs by SRB assay; details: SF-539, 48 h, read-out: Activity
Malme-3M = test: Cytotoxicity against human MALME-3M cells after 48 hrs by SRB assay; method in brief: as §1
CCRF-CEM = test: Growth inhibition of human CCRF-CEM cells assessed as cell growth at 10^-6 M after 48 hrs by SRB assay; details: read-out: Activity; method in brief: as §2
A498 = test: Growth inhibition of human A498 cells assessed as cell growth at 10^-7 M after 48 hrs by SRB assay; details: A498, 48 h, read-out: Activity; method in brief: as §2
[9] = Growth inhibition of human OVCAR8 cells assessed as cell growth at 10^-6 M after 48 hrs by SRB assay; details: OVCAR-8, 48 h, read-out: Activity
[10] = read-out: LC50 (the source's name)
[11] = read-out: pLC50 (the source's name) (converted)

Cc1ccc(-c2nc3ccc(Cl)cc3c(=O)n2/N=C/c2ccccc2)cc1
GI50 ([1]; read-out: GI50): 8.87 µM
CC50 [1, 10]: > 100 µM
TGI ([1]; read-out: TGI): > 100 µM
GI50 ([1]; read-out: pGI50 (converted)): 8.91 µM
CC50 [1, 11]: > 100 µM
TGI ([1]; read-out: pTGI): > 100 µM
growth at 0.1 µM (KM12): 97%
GI50 (U-251; read-out: GI50): 5.05 µM
CC50 (U-251; [10]): > 100 µM
TGI (U-251; read-out: TGI): > 100 µM
GI50 (U-251; read-out: pGI50 (converted)): 5.01 µM
CC50 (U-251; [11]): > 100 µM
TGI (U-251; read-out: pTGI): > 100 µM
growth at 1 µM (CAKI-1): 77%
GI50 (MOLT-4; read-out: GI50): > 100 µM
CC50 (MOLT-4; [10]): > 100 µM
TGI (MOLT-4; read-out: TGI): > 100 µM
GI50 (MOLT-4; read-out: pGI50 (converted)): > 100 µM
CC50 (MOLT-4; [11]): > 100 µM
TGI (MOLT-4; read-out: pTGI): > 100 µM
growth at 1 µM (HCT-116): 87%
GI50 (HOP-62; read-out: GI50): 1.98 µM
CC50 (HOP-62; [10]): 31.8 µM
TGI (HOP-62; read-out: TGI): 5.09 µM
GI50 (HOP-62; read-out: pGI50 (converted)): 2 µM
CC50 (HOP-62; [11]): 31.6 µM
TGI (HOP-62; read-out: pTGI (converted)): 5.13 µM
GI50 (SK-MEL-5; read-out: GI50): 20 µM
CC50 (SK-MEL-5; [10]): > 100 µM
TGI (SK-MEL-5; read-out: TGI): > 100 µM
GI50 (SK-MEL-5; read-out: pGI50 (converted)): 20 µM
CC50 (SK-MEL-5; [11]): > 100 µM
TGI (SK-MEL-5; read-out: pTGI): > 100 µM
growth at 10 µM (NCI-H460): 23%
growth at 0.01 µM [2]: 77%
growth at 100 µM [3]: 27%
growth at 0.1 µM (DU-145): 98%
growth at 0.1 µM [4]: 96%
GI50 (RXF 393; read-out: GI50): 6.46 µM
CC50 (RXF 393; [10]): > 100 µM
TGI (RXF 393; read-out: TGI): > 100 µM
GI50 (RXF 393; read-out: pGI50 (converted)): 6.46 µM
CC50 (RXF 393; [11]): > 100 µM
TGI (RXF 393; read-out: pTGI): > 100 µM
growth at 1 µM [5]: 99%
growth at 1 µM (M14): 97%
growth at 10 µM (MDA-MB-231): 33%
GI50 (MDA-MB-435; read-out: GI50): > 100 µM
CC50 (MDA-MB-435; [10]): > 100 µM
TGI (MDA-MB-435; read-out: TGI): > 100 µM
GI50 (MDA-MB-435; read-out: pGI50 (converted)): > 100 µM
CC50 (MDA-MB-435; [11]): > 100 µM
TGI (MDA-MB-435; read-out: pTGI): > 100 µM
growth at 1 µM [6]: 84%
growth at 0.01 µM (SR): 96%
growth at 0.1 µM [7]: 95%
growth at 0.1 µM [8]: 97%
GI50 (Malme-3M; read-out: GI50): 5.97 µM
CC50 (Malme-3M; [10]): > 100 µM
TGI (Malme-3M; read-out: TGI): > 100 µM
GI50 (Malme-3M; read-out: pGI50 (converted)): 6.03 µM
CC50 (Malme-3M; [11]): > 100 µM
TGI (Malme-3M; read-out: pTGI): > 100 µM
growth at 1 µM (CCRF-CEM): 88%
growth at 0.1 µM (A498): 85%
growth at 1 µM [9]: 89%
